# A selection: hits, their analogues and other compounds. The true share with any hit is near 2.6%.
# HTRA1 inhibitor: HTRA1 (human) protease inhibition; recombinant HTRA1, FP-rhodamine activity-based probe, fluorescence polarization; 340,000 tested, 0.5% active; Q92743; inhibition, % at 5.96 µM; in the data active means inhibition above about 36%;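 further: 0% = enzyme with DMSO and 100% = wells lacking enzyme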
# SIAE primary: blocks human sialic acid acetylesterase. Q9HAT2. SIAE FP-Rh probe binding, fluorescence polarization. inhibition, % at 9.66 µM. 370,000 tested, 0.69% active. AID 1053197;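 active means inhibition above a cutoff: mean of compounds within the control limits plus 3 SD of those, cut at about 17% in these data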;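 further: 0% = plate median of compound wells and 100% = probe without SIAE protein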
# Target sequence (Q9HAT2 whole entry, looked up): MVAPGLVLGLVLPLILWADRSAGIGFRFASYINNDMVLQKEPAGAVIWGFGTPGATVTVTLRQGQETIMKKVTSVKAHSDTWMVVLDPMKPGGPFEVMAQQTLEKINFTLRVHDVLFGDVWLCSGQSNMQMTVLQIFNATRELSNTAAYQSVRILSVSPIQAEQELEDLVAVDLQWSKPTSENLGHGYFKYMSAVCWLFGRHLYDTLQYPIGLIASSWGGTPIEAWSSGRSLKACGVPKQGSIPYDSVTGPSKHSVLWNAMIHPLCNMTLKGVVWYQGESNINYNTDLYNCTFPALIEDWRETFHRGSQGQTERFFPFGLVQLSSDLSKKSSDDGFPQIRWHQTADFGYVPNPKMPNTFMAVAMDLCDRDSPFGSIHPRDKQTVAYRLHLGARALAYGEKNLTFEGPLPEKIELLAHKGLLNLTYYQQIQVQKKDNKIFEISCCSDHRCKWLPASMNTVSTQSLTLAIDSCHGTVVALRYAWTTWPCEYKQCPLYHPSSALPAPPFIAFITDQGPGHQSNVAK
# PRMT1 inh: blocks human protein arginine methyltransferase 1; recombinant PRMT1, activity-based probe fluorescence polarization; inhibition, % at 2.79 µM; 370,000 tested, 1.3% active;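 active means inhibition above about 21% made by adding two undisclosed values, limit read from the data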
# ABHD4 inh: inhibits mouse alpha/beta hydrolase domain 4; Q8VD66; purified mABHD4, FP-Rh probe fluorescence polarization; inhibition, % at 8.92 µM; 370,000 tested, 0.54% active; AID 720543;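 active means inhibition exceeding the mean over every tested compound plus 3 SD, cut at about 30% in these data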;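 further: 0% = plate median of compound wells and 100% = S159A mutant with DMSO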
#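 system = mouse ABHD4 enzyme, wild type | medium = HEPES pH 7.0, NaCl, Pluronic buffer | also added = FP-Rh probe | incubation = Enzyme–compound pre-incubation 45 min, then probe 60 min, both 25 °C | technique = fluorescence polarization, excitation 525 nm, emission 598 nm, BODIPY TMR filters | controls = S159A mutant high control, sample median low control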
# TCR CD3 inh: blocks the human TCR-CD3 interaction. TAMRA-labeled TCR probe fluorescence, biochemical. inhibition, % at 9.4 µM. 360,000 tested, 0.37% active; in the data active means inhibition above about 19%;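 further: recombinant mutant TCR 2C K166C tagged with TAMRA read by polarization; 0% = receptor in buffer alone and 100% = receptor with positive control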
# PRMT1 inh conf: confirmation of human PRMT1 inhibitors | AID 687036 | recombinant His-PRMT1, activity-based probe fluorescence polarization | shares compounds with PRMT1 inh | inhibition, % at 2.79 µM | 3,300 tested, 42% active;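 active means mean inhibition across replicates above the hit cutoff derived for the earlier primary screen, cut at about 22% in these data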
# The depositor's hits bear a star; . = no result shown.
SMILES,HTRA1 inhibitor,SIAE primary,PRMT1 inh,ABHD4 inh,TCR CD3 inh,PRMT1 inh conf
O=C(Nc1ccccc1)C1=C(c2ccccc2)S(=O)(=O)CCS1(=O)=O,-1,-3,47*,3,13,56*
C=CCSc1nnc(NC(=O)CCNC(=O)c2ccco2)s1,3,2,3,4,5,.
COC(=O)c1ccc(N2C(=O)CC(Sc3n[nH]c(C)n3)C2=O)cc1 (stereo unspecified),-5,-2,44*,-3,7,50*
Cc1ccccc1-n1c(O)cc(=O)[nH]c1=S,-14,-9,28*,0,-17,2
O=C(Nc1cccc(C(=O)N2CCOCC2)c1)c1ccccc1Cl,8,-4,-1,-1,-8,.
CC[n+]1c(C)sc2c(C)cc(C)cc21,4,0,46*,-2,-4,20
CSc1nc(SCC(=O)NCc2ccco2)c2c3c(sc2n1)COC(C)(C)C3,-4,-6,38*,-3,1,7
CSc1ccccc1NC(=O)CN(C)Cc1c(O)ccc2ccccc12,0,-8,39*,-8,7,30*
O=[N+]([O-])c1ccc(NN=Cc2cccc3ccccc23)cc1,0,-10,3,2,8,.
Fc1cccc(Cc2c(-c3ccco3)nc3c(Cl)cc(C(F)(F)F)cn23)c1,.,-3,38*,3,-1,23*
COc1ccccc1/C=N/NC(=O)CSc1cc(C)nc2ccccc12,-10,-9,33*,-1,3,1
Cc1cc(Br)cn2c(Cc3ccccc3C(F)(F)F)c(-c3ccco3)nc12,.,1,40*,-3,3,23*
C=CCN=C1NN=C(c2cc(C)n(CCOC)c2C)CS1,-2,10,7,10,-2,.
CC(=O)N(\C=C/C=C/C=C1\Sc2ccccc2C1=O)c1ccccc1,34,-8,46*,-2,-14,26*
O=S1(=O)N[C@@H](Cc2ccccc2)COc2cc(NCCCN3CCOCC3)ccc21,.,-3,-3,1,-6,.
CC(C)N1C(=O)S/C(=C\c2ccc(-c3ccc(Cl)c(C(=O)O)c3)o2)C1=O,-17,-4,52*,26,-3,8
CCN(C(=O)CN1C(=O)NC(c2ccccc2)(c2ccc(C)c(C)c2)C1=O)C1CCCCC1 (stereo unspecified),-47,-6,0,6,2,.
O=C(c1cc(COc2c(F)cccc2F)on1)N1CC[C@@H]2CCCC[C@H]2C1,-18,1,0,1,-3,.
Cc1ccc(CN2C(=O)N/C(=C\c3ccc(N4CCOCC4)cc3)C2=O)cc1,0,10,-3,4,-1,.
O=C(C1=C(O)C(=O)N(c2nccs2)C1c1ccccc1)c1cc2ccccc2o1 (stereo unspecified),-10,3,92*,13,-12,132*
Cc1cc(C(=O)O)ccc1N/C=C1\CCCC(C)C1=O (stereo unspecified),0,5,1,4,-3,.
COc1cccc(C(CC2=CCCCC2)NC(=O)C(F)(F)F)c1 (stereo unspecified),.,-3,-1,-12,4,.
CCN(CC)CCNC(=O)C1(O)c2cc(Br)ccc2NC(=O)N1c1c(F)cccc1F (stereo unspecified),4,-4,0,2,1,.
O=C(NC(=S)NNC(=O)c1ccccc1F)c1cccnc1,.,-1,6,10,18,.
O=C1/C(=C/c2ccco2)Oc2c1ccc(O)c2CN1CCCCC1,6,4,35*,20,-1,47*
SMILES,HTRA1 inhibitor,SIAE primary,PRMT1 inh,ABHD4 inh,TCR CD3 inh,PRMT1 inh conf
COc1cccc(-n2c(-c3ccc4[nH]c(C)c(C)c4c3)n[nH]c2=S)c1,-1,8,26*,-3,-8,7
Nc1ccccc1N=c1ssnc1Cl,-5,4,69*,1,-2,58*
CC1=C(C)CS(=O)N(S(=O)(=O)c2ccc(Cl)cc2)C1 (stereo unspecified),-25,-6,34*,5,6,43*
O=C(CCSc1ccc(Cl)cc1)c1ccco1,-2,-3,41*,-6,-3,66*
O=C(O)C1CCN(c2ccc(Cl)nn2)CC1,-3,1,-1,1,-1,.
C#CCNC(=O)C[C@H]1C[C@@]2(C(=O)OC)C(=C[C@H](C(C)(C)C)O[C@@H]2C)N(CCc2ccc(OC)c(OC)c2)C1=O,.,5,1,2,0,.
CC[C@@]1(C(=O)OC)N[C@H](CN(C)C(=O)COC)[C@@H]2C(=O)N(C)C(=O)[C@@H]21,0,8,-1,5,1,.
Cc1cccn2c(=S)[nH]nc12,-2,7,7,7,3,.
O=C(NC1CC2CCC1C2)c1ccco1 (stereo unspecified),2,8,-3,-4,11,.
O=C(N/N=C/C=C\c1ccco1)c1cccs1,.,11,33*,21,-2,23*
O=C(C1CCN(C2CC(=O)N(c3ccc(Cl)cc3)C2=O)CC1)N1CCOCC1 (stereo unspecified),5,8,27*,0,6,10
C=CCn1c(SC(F)F)nc2scc(-c3ccco3)c2c1=O,-14,6,64*,-20,-2,-1
C[C@@H]1Cn2cnc(C(=O)N[C@@H](Cc3c[nH]c4ccccc34)C(=O)OC(C)(C)C)c2C(=O)N1,5,1,2,2,-2,.
O=C(O)c1ccc(S(=O)(=O)Cc2ccccc2)cc1,10,3,25*,11,5,17
O=C(O)C1CSC(c2coc3ccccc3c2=O)N1 (stereo unspecified),-9,-8,51*,5,12,35*
CCOc1ccc(N2C(=O)CC(NC3CCCCNC3=O)C2=O)cc1 (stereo unspecified),-1,-1,44*,-9,0,0
CCc1ccc(N2CC(C(=O)N/N=C/c3ccccc3OC)CC2=O)cc1 (stereo unspecified),-23,8,4,-3,-7,.
O=C(NCCF)C1Nc2ccc(OC(F)(F)F)cc2C2C=CCC12 (stereo unspecified),32,5,29*,26,1,-1
CCN1CCN(C(=O)CN2C(=O)COc3ccc(C)cc32)CC1,2,-7,-1,7,1,.
